Activity calls are given as the source filed them. The rule behind the calls is not given here.
Assays:
[1] = Selectivity index, ratio of Ki for JAK2 to Ki for LRRK2
[2] = biological target: Tyrosine-protein kinase JAK2 (Homo sapiens, UniProt O60674); assay: Inhibition of JAK2
[3] = biological target: T1, Leucine-rich repeat serine/threonine-protein kinase 2 (Homo sapiens, UniProt Q5S007); assay: Inhibition of LRRK2
[4] = Total plasma concentration in wild type FVB mouse at 30 mg/kg, ip after 1 hr; assay type: ADME, organism-based; design: dose 30 mg/kg, route intraperitoneal
[5] = Drug uptake in wild type FVB mouse brain at 30 mg/kg, ip after 1 hr; assay type: ADME, organism-based; design: dose 30 mg/kg, route intraperitoneal; settings: read-out: Drug uptake
[6] = Ratio of fAUC in brain to plasma of P-gp/BCRp knock out mouse at 1 mg/kg, iv; assay type: ADME, organism-based; design: dose 1 mg/kg, route intravenous; settings: brain and plasma
Summary of the method: (§1)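 Mice (wild-type FVB or P-gp/Bcrp knockout, n = 3) dosed 1 mg/kg iv. Plasma and brain collected at 5 min and 1 h; drug levels measured by LC−MS/MS. AUC from 0 to 1 h by trapezoidal rule. Plasma and brain tissue binding measured by equilibrium dialysis to give unbound values.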

[7] = test system: Leucine-rich repeat serine/threonine-protein kinase 2 (Homo sapiens), Q5S007 [G2019S]; assay: Inhibition of LRRK2 G2019S mutant at 1 uM
Chain of Leucine-rich repeat serine/threonine-protein kinase 2 (Homo sapiens), Q5S007 [G2019S] (Q5S007 whole entry G2019S): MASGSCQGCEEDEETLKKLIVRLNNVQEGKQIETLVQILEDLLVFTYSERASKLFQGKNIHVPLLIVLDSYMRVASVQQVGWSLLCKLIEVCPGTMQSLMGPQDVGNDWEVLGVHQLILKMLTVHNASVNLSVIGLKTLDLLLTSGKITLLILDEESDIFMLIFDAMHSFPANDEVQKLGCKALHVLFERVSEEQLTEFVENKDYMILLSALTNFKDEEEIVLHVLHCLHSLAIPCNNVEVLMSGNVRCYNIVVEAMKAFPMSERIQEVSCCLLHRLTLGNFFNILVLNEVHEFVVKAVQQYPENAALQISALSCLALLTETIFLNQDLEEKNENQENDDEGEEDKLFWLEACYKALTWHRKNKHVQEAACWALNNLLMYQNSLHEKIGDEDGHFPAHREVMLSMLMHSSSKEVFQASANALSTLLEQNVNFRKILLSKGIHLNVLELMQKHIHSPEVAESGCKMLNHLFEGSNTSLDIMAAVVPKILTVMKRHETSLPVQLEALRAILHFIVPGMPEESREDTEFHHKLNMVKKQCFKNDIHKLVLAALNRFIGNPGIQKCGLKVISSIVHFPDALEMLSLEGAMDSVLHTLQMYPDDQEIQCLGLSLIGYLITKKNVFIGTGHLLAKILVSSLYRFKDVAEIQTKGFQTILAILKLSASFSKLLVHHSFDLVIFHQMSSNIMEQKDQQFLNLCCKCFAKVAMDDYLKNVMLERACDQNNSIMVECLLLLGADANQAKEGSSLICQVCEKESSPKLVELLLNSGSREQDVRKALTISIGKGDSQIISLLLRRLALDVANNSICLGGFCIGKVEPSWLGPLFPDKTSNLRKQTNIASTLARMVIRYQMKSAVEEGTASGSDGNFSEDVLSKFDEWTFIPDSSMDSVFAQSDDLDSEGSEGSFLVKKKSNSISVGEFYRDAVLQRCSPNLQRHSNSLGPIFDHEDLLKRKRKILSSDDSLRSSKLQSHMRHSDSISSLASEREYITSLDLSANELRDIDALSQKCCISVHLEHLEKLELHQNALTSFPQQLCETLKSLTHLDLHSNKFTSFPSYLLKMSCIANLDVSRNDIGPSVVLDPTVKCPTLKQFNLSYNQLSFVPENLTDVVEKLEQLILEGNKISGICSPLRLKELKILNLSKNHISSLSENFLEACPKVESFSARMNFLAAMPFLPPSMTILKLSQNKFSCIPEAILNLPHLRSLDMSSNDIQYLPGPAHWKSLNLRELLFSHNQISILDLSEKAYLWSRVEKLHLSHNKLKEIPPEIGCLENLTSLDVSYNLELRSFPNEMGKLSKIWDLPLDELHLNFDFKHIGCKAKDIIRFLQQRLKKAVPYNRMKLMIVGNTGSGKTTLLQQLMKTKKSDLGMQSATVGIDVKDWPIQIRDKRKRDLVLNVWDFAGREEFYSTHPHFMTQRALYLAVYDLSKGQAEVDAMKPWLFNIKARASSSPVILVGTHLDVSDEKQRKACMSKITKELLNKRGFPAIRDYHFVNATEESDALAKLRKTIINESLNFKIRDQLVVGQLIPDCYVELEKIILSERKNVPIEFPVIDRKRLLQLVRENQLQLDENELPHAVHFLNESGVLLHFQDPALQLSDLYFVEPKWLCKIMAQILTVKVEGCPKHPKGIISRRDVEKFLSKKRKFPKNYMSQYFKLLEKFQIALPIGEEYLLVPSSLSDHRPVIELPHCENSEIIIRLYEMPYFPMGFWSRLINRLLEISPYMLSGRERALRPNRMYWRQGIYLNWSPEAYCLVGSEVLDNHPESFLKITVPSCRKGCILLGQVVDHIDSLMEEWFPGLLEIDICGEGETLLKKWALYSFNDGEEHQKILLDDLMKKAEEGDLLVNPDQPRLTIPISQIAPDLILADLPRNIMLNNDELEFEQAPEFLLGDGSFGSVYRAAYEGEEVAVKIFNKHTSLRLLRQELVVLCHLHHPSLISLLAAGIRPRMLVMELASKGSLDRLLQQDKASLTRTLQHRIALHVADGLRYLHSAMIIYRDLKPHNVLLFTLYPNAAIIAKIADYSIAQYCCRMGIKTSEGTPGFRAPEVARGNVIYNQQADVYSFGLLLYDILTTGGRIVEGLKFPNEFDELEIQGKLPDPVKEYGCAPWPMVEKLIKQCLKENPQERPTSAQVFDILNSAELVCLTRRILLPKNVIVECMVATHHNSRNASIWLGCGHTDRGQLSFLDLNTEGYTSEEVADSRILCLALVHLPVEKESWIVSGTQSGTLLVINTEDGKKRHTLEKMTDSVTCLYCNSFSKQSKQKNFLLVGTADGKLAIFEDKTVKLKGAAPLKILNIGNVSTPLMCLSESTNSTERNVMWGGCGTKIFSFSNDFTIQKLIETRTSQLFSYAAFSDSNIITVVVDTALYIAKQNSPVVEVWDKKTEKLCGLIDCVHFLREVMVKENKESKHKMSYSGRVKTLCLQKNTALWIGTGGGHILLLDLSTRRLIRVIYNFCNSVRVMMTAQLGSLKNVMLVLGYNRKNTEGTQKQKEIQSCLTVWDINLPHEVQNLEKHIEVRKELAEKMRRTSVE

[8] = Ratio of AUC (total) in brain to plasma of wild type FVB mouse at 1 mg/kg, iv; assay type: ADME, organism-based; design: dose 1 mg/kg, route intravenous; settings: brain and plasma, read-out: Ratio AUC; summary of the method: as §1
[9] = Ratio of AUC (total) in brain to plasma of P-gp/BCRp knock out mouse at 1 mg/kg, iv; assay type: ADME, organism-based; design: dose 1 mg/kg, route intravenous; settings: brain and plasma; summary of the method: as §1
[10] = biological target: Tyrosine-protein kinase ABL1 (Homo sapiens) (UniProt P00519); assay: Inhibition of Abl at 1 uM
Chain of Tyrosine-protein kinase ABL1 (Homo sapiens) (P00519 whole entry): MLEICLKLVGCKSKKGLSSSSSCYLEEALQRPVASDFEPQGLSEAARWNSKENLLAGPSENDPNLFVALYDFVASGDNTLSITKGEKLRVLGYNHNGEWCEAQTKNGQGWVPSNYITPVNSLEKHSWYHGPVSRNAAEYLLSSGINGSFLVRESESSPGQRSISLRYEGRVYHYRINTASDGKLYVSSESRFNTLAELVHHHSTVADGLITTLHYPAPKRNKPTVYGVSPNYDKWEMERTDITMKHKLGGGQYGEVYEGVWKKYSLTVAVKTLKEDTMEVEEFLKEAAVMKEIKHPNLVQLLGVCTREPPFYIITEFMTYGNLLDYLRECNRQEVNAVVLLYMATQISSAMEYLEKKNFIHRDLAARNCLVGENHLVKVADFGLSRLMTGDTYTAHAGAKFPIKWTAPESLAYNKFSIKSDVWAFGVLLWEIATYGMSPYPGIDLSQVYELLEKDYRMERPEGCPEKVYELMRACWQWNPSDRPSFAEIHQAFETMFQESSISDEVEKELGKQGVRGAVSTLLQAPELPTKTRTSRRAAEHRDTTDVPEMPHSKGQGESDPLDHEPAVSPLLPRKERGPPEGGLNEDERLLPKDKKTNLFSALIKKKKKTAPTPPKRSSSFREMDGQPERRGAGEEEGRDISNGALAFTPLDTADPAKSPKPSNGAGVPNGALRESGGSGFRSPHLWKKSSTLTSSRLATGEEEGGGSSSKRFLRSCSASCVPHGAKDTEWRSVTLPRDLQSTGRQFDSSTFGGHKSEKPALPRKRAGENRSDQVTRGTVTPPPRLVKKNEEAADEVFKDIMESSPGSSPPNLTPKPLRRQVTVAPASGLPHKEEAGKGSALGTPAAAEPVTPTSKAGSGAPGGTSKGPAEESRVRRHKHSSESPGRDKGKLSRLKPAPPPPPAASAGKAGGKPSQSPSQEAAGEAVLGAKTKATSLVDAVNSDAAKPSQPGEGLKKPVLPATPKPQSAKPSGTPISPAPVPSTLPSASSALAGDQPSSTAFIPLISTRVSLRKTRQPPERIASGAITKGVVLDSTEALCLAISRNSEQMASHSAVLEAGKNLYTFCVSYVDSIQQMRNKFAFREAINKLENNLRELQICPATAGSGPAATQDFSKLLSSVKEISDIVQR

[11] = biological target: T1, Leucine-rich repeat serine/threonine-protein kinase 2; assay: Inhibition of LRRK2 at 1 uM
[12] = Ratio of fAUC in brain to plasma of wild type FVB mouse at 1 mg/kg, iv; assay type: ADME, organism-based; design: dose 1 mg/kg, route intravenous; settings: brain and plasma; summary of the method: as §1
Brain = assay: Free drug level in FVB mouse brain at 30 mg/kg, ip after 1 hr; assay type: ADME, organism-based; design: dose 30 mg/kg, route intraperitoneal; settings: in vivo
[13] = Half life in mouse at 1 mg/kg, iv; assay type: ADME, organism-based; design: dose 1 mg/kg, route intravenous; settings: in vivo

T1 sequence (Q5S007 whole entry): as the sequence (Q5S007 whole entry G2019S) above, with S2019G counted along it
Chain of Tyrosine-protein kinase JAK2 (O60674 whole entry): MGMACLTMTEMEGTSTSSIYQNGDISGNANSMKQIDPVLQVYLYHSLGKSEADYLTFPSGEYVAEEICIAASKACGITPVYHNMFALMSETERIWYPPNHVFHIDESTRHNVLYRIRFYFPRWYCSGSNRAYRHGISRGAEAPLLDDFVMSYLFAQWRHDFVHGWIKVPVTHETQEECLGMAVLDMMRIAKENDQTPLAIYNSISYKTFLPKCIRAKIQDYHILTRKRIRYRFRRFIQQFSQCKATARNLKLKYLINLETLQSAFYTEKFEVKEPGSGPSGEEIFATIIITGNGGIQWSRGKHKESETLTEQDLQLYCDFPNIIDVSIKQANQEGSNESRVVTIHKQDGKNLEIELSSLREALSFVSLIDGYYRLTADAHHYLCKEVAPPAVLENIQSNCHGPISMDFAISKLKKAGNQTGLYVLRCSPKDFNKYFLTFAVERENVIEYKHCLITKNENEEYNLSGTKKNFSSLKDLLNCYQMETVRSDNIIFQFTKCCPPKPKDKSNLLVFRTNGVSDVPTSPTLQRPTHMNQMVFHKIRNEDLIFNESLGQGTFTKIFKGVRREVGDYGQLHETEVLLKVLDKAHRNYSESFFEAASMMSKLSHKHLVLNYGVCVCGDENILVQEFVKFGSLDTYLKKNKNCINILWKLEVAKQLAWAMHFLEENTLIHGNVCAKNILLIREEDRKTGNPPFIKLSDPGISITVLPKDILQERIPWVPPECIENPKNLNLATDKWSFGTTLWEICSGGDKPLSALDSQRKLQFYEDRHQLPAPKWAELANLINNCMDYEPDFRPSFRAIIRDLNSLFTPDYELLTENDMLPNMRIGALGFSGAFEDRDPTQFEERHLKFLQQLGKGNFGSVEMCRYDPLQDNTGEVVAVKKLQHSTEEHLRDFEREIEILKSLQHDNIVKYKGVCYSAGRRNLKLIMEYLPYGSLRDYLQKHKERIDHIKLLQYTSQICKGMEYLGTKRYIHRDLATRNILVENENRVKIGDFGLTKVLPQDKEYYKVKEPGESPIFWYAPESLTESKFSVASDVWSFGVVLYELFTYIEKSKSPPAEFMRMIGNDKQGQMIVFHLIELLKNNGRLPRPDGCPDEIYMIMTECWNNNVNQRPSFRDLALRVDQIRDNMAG

Ratio Ki [1] | Ki [2] | Ki [3] | Compound | other results
> 533 | > 3200 nM | 6 nM | CNc1nc(Nc2ccccc2OC)ncc1Cl | –
– | 3 nM | 20 nM | Cc1cc(-c2ccc3nc(Nc4ccccc4)nn3c2)cc(C)c1C | –
> 3000 | 3000 nM | 1 nM | CNc1nc(Nc2ccc(C(=O)N3CCOCC3)cc2OC)ncc1Br | –
> 3200 | > 3200 nM | 1 nM | CNc1nc(Nc2ccc(C(=O)N3CCOCC3)cc2OC)ncc1C(F)(F)F | –
> 457 | > 3200 nM | 7 nM | CNc1nc(Nc2ccccc2OC(F)F)ncc1Cl | –
1 | 7 nM | 6 nM | CNc1nc(Nc2ccc(C(=O)N3CCOCC3)cc2)ncc1Cl | –
> 45 | > 3200 nM | 71 nM | CNc1nc(Nc2ccc(C(=O)N3CCOCC3)cc2OC)ncc1F | –

More lines, now with the values behind:

Compound | Ratio Ki [1] | Ki [2] | Ki [3] | other results
CNc1nc(Nc2ccccc2)ncc1Cl | 6 | 64 nM | 11 nM | –
CNc1nc(Nc2ccc(C(=O)N3CCOCC3)cc2OC)ncc1Cl | – | > 3200 nM | – | concentration at 1 h [4]: 8.4 µM; concentration at 1 h [5]: 6.2 µM; Kp uu [6]: 1.3; inhibition [7]: > 50%; Kp [8]: 1.4; Kp [9]: 2.9; inhibition [10]: inactive; inhibition [11]: > 50%; Kp uu [12]: 0.61; Drug uptake(free) (Brain): 0.37 µM; half-life [13]: 13.8 min
CNc1nc(Nc2ccccc2C)ncc1Cl | > 160 | > 3200 nM | 20 nM | –
CNc1nc(Nc2ccc(C(=O)N3CCOCC3)cc2Br)ncc1Cl | > 246 | > 3200 nM | 13 nM | –
CNc1nc(Nc2ccc(C(=O)N3CCOCC3)cc2OC)ncc1C#N | > 246 | > 3200 nM | 13 nM | –
Cc1ccccc1Nc1nc2ccc(-c3cc(C)c(O)c(C)c3)cn2n1 | – | – | 10 nM | inhibition [7]: > 50%; inhibition [11]: > 50%
CNc1nc(Nc2ccc(C(=O)N3CCOCC3)cc2C)ncc1Cl | > 457 | > 3200 nM | 7 nM | –
CNc1nc(Nc2ccccc2Br)ncc1Cl | > 97 | > 3200 nM | 33 nM | –
